RORa inhibitor: inhibitors of orphan receptor RORA, primary screen, cell-based, luminescence | inhibition, % at 10 µM | Nuclear receptor ROR-alpha (Homo sapiens), P35398 | CHO-K1 Gal4-RORA LBD luciferase reporter | 65,000 compounds, 0.43% hits;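 active = inhibition above the mean of all tested compounds plus 3 SD, cut at about 52% in these data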;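 note: 0% = RORA-transfected cells with DMSO and 100% = mock-transfected cells lacking RORA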
Target sequence (P35398 whole entry, looked up, the tested form may be a part): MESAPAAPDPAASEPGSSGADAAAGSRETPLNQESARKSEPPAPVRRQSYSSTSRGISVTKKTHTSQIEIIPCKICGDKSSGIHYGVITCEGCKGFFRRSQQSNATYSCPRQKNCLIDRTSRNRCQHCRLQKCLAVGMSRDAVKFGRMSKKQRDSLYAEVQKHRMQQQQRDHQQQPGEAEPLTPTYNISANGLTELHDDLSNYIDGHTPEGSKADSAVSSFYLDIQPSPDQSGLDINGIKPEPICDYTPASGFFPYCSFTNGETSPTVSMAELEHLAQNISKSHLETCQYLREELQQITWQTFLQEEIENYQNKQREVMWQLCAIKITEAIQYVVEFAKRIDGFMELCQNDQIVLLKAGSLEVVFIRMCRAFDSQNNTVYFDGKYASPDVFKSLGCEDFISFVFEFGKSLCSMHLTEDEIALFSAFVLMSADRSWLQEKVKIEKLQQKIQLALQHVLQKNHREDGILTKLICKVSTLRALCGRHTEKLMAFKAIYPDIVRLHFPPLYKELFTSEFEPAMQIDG
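test system = CHO-K1 Gal4-RORA LBD luciferase reporter cells | dosing = 10 µM single point | times = 20 h compound treatment, 37 °C | signal = luciferase luminescence | read-out = % inhibition of basal luciferase versus +RORA/-RORA DMSO controls | benchmarks = mock-transfected cells as 100%, +RORA DMSO cells as 0% | replicates = tested once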
* hit, by the source's call. Only a selection was taken, and hits are over-represented in it overall.

SMILES | RORa inhibitor
Cc1ccc(CC2(O)CC(C)N(C)CC2C)c(C)c1 (stereo not drawn) | 2
CCn1c(NCc2ccccn2)nc2c1c(=O)n(C)c(=O)n2C | -2
COC(=O)c1ccc(Oc2cc(C)nc(SC)n2)cc1 | -58
O=C(NCc1cccs1)c1noc2c1CCCC2 | -55
O=C(CSc1nnc(-c2cccnc2)n1-c1ccccc1)Nc1ccc2c(c1)OCO2 | -10
COCCN(CCOC)C(=O)CCn1c(=O)oc2ccccc21 | -1
CCOC(=O)c1c(C)nc(-c2ccccc2)nc1N | -51
CCCCC(=O)NCCNc1nc2c(c(=O)n(C)c(=O)n2C)n1Cc1ccc(F)cc1 | 10
Cc1cc(C(F)(F)F)c2c(N)c(C(=O)Nc3cc(C)on3)sc2n1 | -7
CC(C)(C)c1ccc(OCc2nc(-c3ccccn3)no2)c(Br)c1 | -67
COc1ccc(S(=O)(=O)N2CCC(n3cnc4cc(C(F)(F)F)ccc43)CC2)cc1 | 18
COc1cc(NS(=O)(=O)c2ccc(C)cc2)c2ncccc2c1 | 85*
COc1ccc(C)cc1-n1nnnc1SCc1nc2ccccc2s1 | -50
CC(=NC1CCCCC1)C1=C(O)c2ccccc2C1=O | -88
COc1ccc(C2=Nn3c(nnc3-c3ccccc3OC)SC2)cc1OC | 55*
Cc1ccc(-c2noc(CCC(=O)NCc3ccc4c(c3)OCO4)n2)cc1 | 25
CC(C)(C)NC(=O)CSc1nnc(NC(=O)CCn2cnc3ccccc3c2=O)s1 | 9
O=C(Nc1ccon1)c1cccc(C(F)(F)F)c1 | 17
Cc1ccc(-c2csc(N3CCC(NS(=O)(=O)c4ccc5c(c4)OCCO5)CC3)n2)cc1 | 70*
CC1CCCN(c2ncnc3c2cnn3-c2ccc(Cl)cc2)C1 (stereo not drawn) | 84*
C=CCn1c(C)cc(C(=O)COc2nncc3ccccc23)c1C | -80
Cc1ccc(-c2nc(-c3ccccn3)no2)cc1 | 90*
COc1ccc(CNC(=O)CN(CC2CCCO2)C(=O)CNS(=O)(=O)c2ccc(F)cc2)cc1 (stereo not drawn) | 20
C(=N\n1cnnc1)/c1cccc(Oc2ccccc2)c1 | 3
O=C(Nc1ccc2c(c1)OCO2)c1cnn2cccnc12 | -61
SMILES | RORa inhibitor
Cc1nc2sccn2c1-c1csc(NCc2ccccc2)n1 | 63*
COc1ccc(OCCCSc2ncccn2)cc1 | -63
CCCN1C=CC(=C2C(=O)c3ccccc3C2=O)C=C1 | 91*
COC(=O)CSc1nnc2c(C)cc3cc4c(cc3n12)OCCO4 | 7
Cc1ccc(-c2csc3ncnc(Sc4nnc(CN5CCCCCC5=O)o4)c23)cc1 | 57*
Cc1c(C)[n+](=O)c(-c2ccco2)c(C)n1[O-] | 22
O=C(Nc1nc2ccccc2[nH]1)c1ccc(F)cc1 | 54*
Cc1[nH]nc(N=CC2=C(O)CC(C)(C)CC2=O)c1-c1ccc(Cl)cc1 | -83
O=C1CCCN1CC(CN1CCOCC1)Sc1nc2ccccc2c(=O)n1-c1ccccc1 (stereo not drawn) | 17
CCOC(=O)C1CCN(C(=O)Nc2ccccc2Cl)CC1 | 16
COc1ccc(-n2ncc3c(N(C)C4CCCCC4)ncnc32)cc1 | 76*
COc1ccc(C(=O)CN2CCN(c3ccc(F)cc3)CC2)cc1OC | 14
COc1ccc(CCNC(=O)c2nnn(CC(=O)Nc3ccccc3)c2N)cc1OC | -2
CN1CCN(S(=O)(=O)c2ccc(Br)s2)CC1 | -63
CCOc1ccc(-c2cc(CCCC(=O)Nc3cccc(OC)c3)no2)cc1 | 45
Cc1ccc(C)c(-c2nc3cc(N)ccc3o2)c1 | 13
c1ccc(OCCCn2nnc(-c3ccc(N4CCOCC4)cc3)n2)cc1 | -4
COc1ccc(CCNC(=O)C2CCCN(S(=O)(=O)c3cccc4nonc34)C2)cc1OC (stereo not drawn) | 3
O=C(Nc1nc2ccccc2[nH]1)c1ccccc1F | 86*
Cn1c(NC(=O)C2c3ccccc3Oc3ccccc32)cc(=O)n(C)c1=O | -19
Cc1cccc(OCC(O)CN2CCN(C3CCCCC3)CC2)c1 (stereo not drawn) | 16
CCOC(=O)C1=Nc2ccccc2C1=[N+]=[N-] | 76*
Cc1cnc(-c2nnc(N(C)C(=O)c3ccccn3)s2)cn1 | -40
Cc1ccc(NC(=O)Cn2nc(C)c3ccccc3c2=O)cc1F | 7
COC(=O)c1cccc(OC(N)=O)c1 | -3
SMILES | RORa inhibitor
CCN1CCN(C(=O)C2c3cc(OC)c(OC)cc3C(=O)N(C)C2c2ccc(SC)cc2)CC1 (stereo not drawn) | 5
Cc1ccc2c(c1)c1ncnc(N3CCC4(CC3)OCCO4)c1n2C | -62
COc1ccc(C(O)P(=O)(O)CCc2ccccc2)cc1 (stereo not drawn) | -52
Cc1ccc(OCC(=O)N2CCC(N3CCCCCC3)CC2)cc1 | -8
CCOC(=O)C1CCN(S(=O)(=O)C(F)(F)c2nc3ccccc3s2)CC1 | -71
COCCN(CCOC)c1ncnc2c1cnn2-c1ccc(Cl)cc1 | -55
COc1cc2c(cc1OC)C(C)N(C(=O)c1cc3ccccc3o1)CC2 (stereo not drawn) | 64*
O=C(COc1ccccc1)n1nc(-c2ccc(Cl)cc2)nc1NCc1ccco1 | -60
CCCCC(=O)Nc1cccc(NC(=O)c2ccc3c(c2)OCO3)c1 | -16
O=S(=O)(c1ccccc1)N1CCN(c2cc(-c3ccccc3)nc3ncnn23)CC1 | 70*
COc1ccc(-c2cc3nc4n(c(=O)c3s2)CCC4)cc1 | 71*
Cc1cc(C)n(-c2ncnc3c2oc2ccccc23)n1 | 10
Cc1csc(SCCn2c(N3CCCC3)nc3c2c(=O)[nH]c(=O)n3C)n1 | 8
COC(=O)c1sc2nc(N3CCCCC3)c3c(c2c1N)CC(C)(C)N(C)C3 | -1
CC1(C)Cc2c(sc3nc4n(c(=N)c23)CCC4)CO1 | 12
CCCn1nnnc1SCC(=O)N(C(C)C)C(C)C | 3
CCN(c1ccccc1)c1ncnc2c1cnn2-c1ccccc1 | -59
CCOC(=O)C1CCN(C(=O)CNS(=O)(=O)c2ccc(Br)s2)CC1 | -10
O=C(O)CCCCCN1C(=O)CSC1=S | 59*
COc1ccc2cc3c(N)c(C(=O)N4CCCC4)sc3nc2c1 | 8
O=C(c1ccccc1)c1ccc(N2CCOCC2)c(F)c1 | -74
